Test results as given in ChEMBL document CHEMBL5303300, “EUbOPEN Chemogenomics Library - Multiplex” (2023).
Values joined by “and” are separate entries in the source; they are usually repeats but may differ in a detail not shown here. Equal entries are not always repeated.

What was measured:
HEK-293T = assay: Multiplex assay against HEK293T; assay type: toxicity, cell-based; settings: human, number of replicates 2
In short: (§1)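 Live cells were stained at seeding with Hoechst33342, BioTracker Green Microtubule Cytoskeleton Dye, MitoTracker Red and Annexin V Alexa Fluor 680. Following compound addition, they were imaged on a CQ1 microscope at 37°C and 5% CO2 and gated by CellPathfinder machine learning into Hoechst high-intensity objects or normal cells, with normal cells split into healthy, pyknosed or fragmented nuclei and pyknosed cells into mitotic or apoptotic. Tubulin, mitochondrial-mass and membrane-permeability phenotypes are per cents of healthy-nucleus cells.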

Fibroblast = assay: Multiplex assay against human fibroblast; assay type: toxicity, cell-based; settings: number of replicates 2; in short: as §1
[1] = 12 h, 1 µM, compound concentration 1 uM
[2] = 12 h, 10 µM, compound concentration 10 uM
[3] = 24 h, 1 µM, compound concentration 1 uM
[4] = 24 h, 10 µM, compound concentration 10 uM
[5] = 48 h, 1 µM, compound concentration 1 uM
[6] = 48 h, 10 µM, compound concentration 10 uM

COc1cc(OC)cc(-c2cc3cnc(N)nc3nc2NC(=O)NC(C)(C)C)c1
Population Apoptotic (%) (HEK-293T; [1]): 61% and 63% and 50% and 43%
Population Fragmented Nuclei (%) (HEK-293T; [1]): 7% and 3% and 2% and 4%
Population Healthy Nuclei (%) (HEK-293T; [1]): 77% and 80% and 85% and 83%
Population Hoechst High Intensity Objects (%) (HEK-293T; [1]): 9% and 11% and 10%
Population Membrane Permeable-Phenotype (%) (HEK-293T; [1]): 6% and 2% and 3% and 1%
Population Mitochondria Different-Phenotype (%) (HEK-293T; [1]): 15% and 13% and 18% and 20%
Population Mitotic Cells (%) (HEK-293T; [1]): 38% and 36% and 50% and 56%
Population Normal (%) (HEK-293T; [1]): 90% and 88% and 89%
Population Pyknosed Nuclei (%) (HEK-293T; [1]): 15% and 16% and 11%
Population Tubulin-Different-Phenotype (%) (HEK-293T; [1]): 55% and 48% and 54% and 53%
Total Cell Count (HEK-293T; [1]): 713 and 595 and 582 and 616
Population Apoptotic (%) (HEK-293T; [2]): 52% and 55% and 50% and 64%
Population Fragmented Nuclei (%) (HEK-293T; [2]): 2% and 3% and 7% and 5%
Population Healthy Nuclei (%) (HEK-293T; [2]): 82% and 86% and 79% and 81%
Population Hoechst High Intensity Objects (%) (HEK-293T; [2]): 4% and 7% and 12% and 10%
Population Membrane Permeable-Phenotype (%) (HEK-293T; [2]): 1% and 2%
Population Mitochondria Different-Phenotype (%) (HEK-293T; [2]): 25% and 15% and 17% and 19%
Population Mitotic Cells (%) (HEK-293T; [2]): 47% and 44% and 49% and 35%
Population Normal (%) (HEK-293T; [2]): 95% and 92% and 87% and 89%
Population Pyknosed Nuclei (%) (HEK-293T; [2]): 14% and 10% and 12%
Population Tubulin-Different-Phenotype (%) (HEK-293T; [2]): 54% and 47% and 72% and 63%
Total Cell Count (HEK-293T; [2]): 524 and 626 and 917 and 726
Population Apoptotic (%) (HEK-293T; [3]): 46% and 54% and 51% and 53%
Population Fragmented Nuclei (%) (HEK-293T; [3]): 10% and 7% and 8%
Population Healthy Nuclei (%) (HEK-293T; [3]): 76% and 78% and 82% and 80%
Population Hoechst High Intensity Objects (%) (HEK-293T; [3]): 10% and 8%
Population Membrane Permeable-Phenotype (%) (HEK-293T; [3]): 3% and 1% and 2%
Population Mitochondria Different-Phenotype (%) (HEK-293T; [3]): 5% and 2% and 7%
Population Mitotic Cells (%) (HEK-293T; [3]): 53% and 45% and 48% and 46%
Population Normal (%) (HEK-293T; [3]): 89% and 91%
Population Pyknosed Nuclei (%) (HEK-293T; [3]): 12% and 11% and 9%
Population Tubulin-Different-Phenotype (%) (HEK-293T; [3]): 28% and 23% and 29% and 30%
Total Cell Count (HEK-293T; [3]): 1161 and 950 and 940 and 952
Population Apoptotic (%) (HEK-293T; [4]): 52% and 40% and 48%
Population Fragmented Nuclei (%) (HEK-293T; [4]): 5% and 4% and 11% and 8%
Population Healthy Nuclei (%) (HEK-293T; [4]): 85% and 88% and 78% and 82%
Population Hoechst High Intensity Objects (%) (HEK-293T; [4]): 8% and 9%
Population Membrane Permeable-Phenotype (%) (HEK-293T; [4]): 3% and 2% and 1%
Population Mitochondria Different-Phenotype (%) (HEK-293T; [4]): 11% and 4% and 3%
Population Mitotic Cells (%) (HEK-293T; [4]): 47% and 59% and 51%
Population Normal (%) (HEK-293T; [4]): 91% and 90%
Population Pyknosed Nuclei (%) (HEK-293T; [4]): 9% and 6% and 10%
Population Tubulin-Different-Phenotype (%) (HEK-293T; [4]): 30% and 35% and 38% and 33%
Total Cell Count (HEK-293T; [4]): 797 and 901 and 1521 and 1236
Population Apoptotic (%) (HEK-293T; [5]): 16% and 24% and 25% and 17%
Population Fragmented Nuclei (%) (HEK-293T; [5]): 13% [middle of 4 runs]
Population Healthy Nuclei (%) (HEK-293T; [5]): 75% and 84% and 83% and 86%
Population Hoechst High Intensity Objects (%) (HEK-293T; [5]): 8% and 7% and 10%
Population Membrane Permeable-Phenotype (%) (HEK-293T; [5]): 6% and 3% and 4% and 2%
Population Mitochondria Different-Phenotype (%) (HEK-293T; [5]): 0%
Population Mitotic Cells (%) (HEK-293T; [5]): 83% and 75% and 82%
Population Normal (%) (HEK-293T; [5]): 91% and 92% and 89%
Population Pyknosed Nuclei (%) (HEK-293T; [5]): 2% and 3% and 4%
Population Tubulin-Different-Phenotype (%) (HEK-293T; [5]): 12% and 9% and 13% and 16%
Total Cell Count (HEK-293T; [5]): 3190 and 2284 and 2394 and 1901
Population Apoptotic (%) (HEK-293T; [6]): 28% and 21% and 14%
Population Fragmented Nuclei (%) (HEK-293T; [6]): 14% [middle of 4 runs]
Population Healthy Nuclei (%) (HEK-293T; [6]): 85% and 87% and 73% and 82%
Population Hoechst High Intensity Objects (%) (HEK-293T; [6]): 9% and 10%
Population Membrane Permeable-Phenotype (%) (HEK-293T; [6]): 4% and 5% and 2%
Population Mitochondria Different-Phenotype (%) (HEK-293T; [6]): 0% and 1%
Population Mitotic Cells (%) (HEK-293T; [6]): 71% and 78% and 85%
Population Normal (%) (HEK-293T; [6]): 90% and 89%
Population Pyknosed Nuclei (%) (HEK-293T; [6]): 3% and 2%
Population Tubulin-Different-Phenotype (%) (HEK-293T; [6]): 15% and 18% and 20%
Total Cell Count (HEK-293T; [6]): 1964 and 1991 and 3775 and 2773
Population Apoptotic (%) (Fibroblast; [1]): 28% and 48% and 41% and 34%
Population Fragmented Nuclei (%) (Fibroblast; [1]): 10% and 16% and 6% and 8%
Population Healthy Nuclei (%) (Fibroblast; [1]): 72% and 62% and 76% and 70%
Population Hoechst High Intensity Objects (%) (Fibroblast; [1]): 0% and 11%
Population Membrane Permeable-Phenotype (%) (Fibroblast; [1]): 7% and 6% and 5%
Population Mitochondria Different-Phenotype (%) (Fibroblast; [1]): 2% and 0%
Population Mitotic Cells (%) (Fibroblast; [1]): 71% and 51% and 58% and 65%
Population Normal (%) (Fibroblast; [1]): 100% and 88%
Population Pyknosed Nuclei (%) (Fibroblast; [1]): 17% and 20% and 16%
Population Tubulin-Different-Phenotype (%) (Fibroblast; [1]): 18% and 11% and 9% and 8%
Total Cell Count (Fibroblast; [1]): 258 and 266 and 187 and 224
Population Apoptotic (%) (Fibroblast; [2]): 50% and 26% and 38% and 34%
Population Fragmented Nuclei (%) (Fibroblast; [2]): 8% and 9% and 14% and 12%
Population Healthy Nuclei (%) (Fibroblast; [2]): 60% and 67% and 71% and 66%
Population Hoechst High Intensity Objects (%) (Fibroblast; [2]): 0%
Population Membrane Permeable-Phenotype (%) (Fibroblast; [2]): 4% and 5%
Population Mitochondria Different-Phenotype (%) (Fibroblast; [2]): 0% and 1%
Population Mitotic Cells (%) (Fibroblast; [2]): 50% and 73% and 61% and 65%
Population Normal (%) (Fibroblast; [2]): 100% and 99%
Population Pyknosed Nuclei (%) (Fibroblast; [2]): 23% [middle of 4 runs]
Total Cell Count (Fibroblast; [2]): 176 and 182 and 232 and 229
Population Apoptotic (%) (Fibroblast; [3]): 54% and 53% and 55%
Population Fragmented Nuclei (%) (Fibroblast; [3]): 8% and 21% and 10%
Population Healthy Nuclei (%) (Fibroblast; [3]): 74% and 57% and 71% and 65%
